This note sets out measurements from article PMC6379856 (ACS Chemical Biology, 2019).

The structures appear in SMILES notation.

For orientation: IC50 means the concentration at which inhibition is half-maximal. A low value points to inhibition by little substance. One may read the Ki as the equilibrium dissociation constant of an inhibitor or competing ligand from its target. Lower therefore signals higher affinity.

For experiment [1], the target named is T1, RARRES3 (Homo sapiens, UniProt Q9UL19).
T1 sequence (Q9UL19 1-164): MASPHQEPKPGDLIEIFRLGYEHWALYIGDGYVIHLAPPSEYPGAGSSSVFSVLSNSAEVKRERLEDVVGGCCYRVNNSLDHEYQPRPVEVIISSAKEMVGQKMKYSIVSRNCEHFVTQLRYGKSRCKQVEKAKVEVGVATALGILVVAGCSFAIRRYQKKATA
Nature of the experiment: Competitive ABPP with probe MB064, cytosol proteome of transfected HEK293T cells. Format: biochemical.

Experiment [2] deals with endogenously expressed serine hydrolases in mouse brain. Description: Competitive gel-based ABPP in mouse brain proteomes with FP-TAMRA and MB064. The format is biochemical. The essentials:
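Mouse brain membrane and cytosol proteomes were treated with DMSO or test compound at 10 µM. Each was then labelled with MB064 or FP-TAMRA and resolved by SDS-PAGE with fluorescent scanning. Coomassie staining served as the protein loading control.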

In experiment [3] the target is T2, PLA2G16 (Homo sapiens, UniProt P53816).
T2 sequence (P53816 1-162): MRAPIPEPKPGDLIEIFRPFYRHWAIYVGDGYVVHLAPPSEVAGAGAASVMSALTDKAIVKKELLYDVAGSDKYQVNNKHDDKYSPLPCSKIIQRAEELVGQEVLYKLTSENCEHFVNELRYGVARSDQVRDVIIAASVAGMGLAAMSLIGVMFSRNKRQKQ
Description: Competitive ABPP with probe MB064, cytosol proteome of transfected HEK293T cells. Format: biochemical.

Experiment [4] deals with other proteins in brown and white adipose tissue. The format is biochemical, mouse. Particulars: 10 μM, probe MB064. The essentials:
(§1)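 Cytosol proteomes from freshly isolated mouse white and brown adipose tissue were preincubated with test compound (10 µM) or DMSO. They were then labelled with probe MB064, resolved by SDS-PAGE and fluorescence-scanned. The gels were Western blotted with an anti-PLA2G16 antibody to locate native PLA2G16.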

Experiment [5] deals with T3, endogenous PLA2G16 (Mus musculus, UniProt Q8R3U1).
T3 sequence (Q8R3U1 1-162): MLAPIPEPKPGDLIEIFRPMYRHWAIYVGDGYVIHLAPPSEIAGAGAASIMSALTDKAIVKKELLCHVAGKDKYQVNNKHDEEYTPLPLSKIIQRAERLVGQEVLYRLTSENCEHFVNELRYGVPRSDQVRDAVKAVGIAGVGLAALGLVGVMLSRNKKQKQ
Nature of the experiment: Competitive ABPP with MB064 in cytosol proteome of mouse WAT and BAT. To be noted: 10 μM. The format is biochemical. The essentials: as §1

Experiment [6] relates to HepG2 cells. Nature of the experiment: Oleic acid-induced lipid droplet formation. The format is cell-based, human. Particulars: 10 μM, 24 h, oleic acid 100 μM. The essentials:
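HepG2 cells were given oleic acid (100 µM, 24 h) to induce steatosis and treated in situ with test compound (10 µM, 24 h). Lipid droplets were stained with Adipored. Significance was assessed by Student's t-test.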

Experiment [7] concerns the target T4, iNAT (Homo sapiens, UniProt Q96KN8).
T4 sequence (Q96KN8 1-279): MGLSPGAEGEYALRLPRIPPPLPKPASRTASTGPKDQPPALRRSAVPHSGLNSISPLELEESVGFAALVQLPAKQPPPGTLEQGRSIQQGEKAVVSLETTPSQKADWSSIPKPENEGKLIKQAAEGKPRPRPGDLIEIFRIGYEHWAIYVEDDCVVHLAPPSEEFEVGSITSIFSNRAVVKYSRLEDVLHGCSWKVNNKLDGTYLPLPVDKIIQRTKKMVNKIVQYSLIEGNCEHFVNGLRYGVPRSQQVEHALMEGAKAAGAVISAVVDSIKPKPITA
Description: Competitive ABPP with probe MB064, cytosol proteome of transfected HEK293T cells. Format: biochemical.

The subject of experiment [8] is U2OS cells transfected with human PLA2G16. Format: cell-based. Particulars: 10 μM, 4 or 8 h, serum-free, in situ. The essentials: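 U2OS cells transfected with human PLA2G16 were exposed in situ, under serum-free conditions, to DMSO vehicle or test compound at 10 µM for 4 or 8 h. Arachidonic acid levels were then measured. Significance was assessed by Student's t-test.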

Experiment [9] concerns the target T2, PLA2G16. Nature of the experiment: PC-A2 fluorescent substrate assay. The format is biochemical. The essentials: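 HEK293T cells overexpressing human PLA2G16 supplied the cytosol proteome used as enzyme source. Test compound was tested over a concentration range in the fluorescent PC-A2 phospholipid substrate assay. Dose–response curves were generated (n = 3).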

The molecule `O=C(CCc1ccc(Cl)cc1)C(=O)NCCc1ccccc1` [Compound 1, 4-(4-chlorophenyl)-2-oxo-N-phenethylbutan-amide] gave an IC50 in [1] of 631 nM. The “labeling of proteins in mouse brain targeted by FP-TAMRA or MB064” value in experiment [2] (10 μM, mouse brain membrane and cytosol proteome) is on record as “did not reduce the labeling of any proteins”. Besides, in experiment [3] (inhibitor at 10 μM, competitive ABPP), the “PLA2G16 labeling by MB064 (library screen)” value is given as “almost completely abolished”. Moreover, the “labeling of other proteins in brown and white adipose tissue” value in experiment [4] is given as “not affected”. Also, the “labeling of native PLA2G16 by MB064” value in experiment [5] is “completely abolished”.

Take `O=C(CCCc1ccccc1)C(=O)NCCc1ccc(Oc2ccc(C(F)(F)F)cn2)cc1` [LEI110, 2-oxo-5-phenyl-N-(4-((5-(trifluoromethyl)pyridin-2-yl)oxy)-phenethyl)pentanamide]: the “lipid droplet formation induced by oleic acid” value in experiment [6] is given as “reduction in lipid droplet formation”. Besides, the IC50 in [7] is 25.1 nM; in experiment [1], 158 nM. Moreover, the “selectivity over brain serine hydrolases” value in [2] (gel-based ABPP assay (Figure S7)) is “selective”. Further, in experiment [3] (PLA2G16), the “increase in potency compared to compound 1 in the ABPP-assay” value is listed as 10 fold. Besides, the “PLA2G16-induced increase in arachidonic acid” value in experiment [8] is “almost completely abolished”. This molecule also showed a Ki in experiment [9] of 20 nM. In addition, in [4], the “labeling of other proteins in brown and white adipose tissue” value is reported as “not affected”. The “labeling of native PLA2G16 by MB064” value in experiment [5] is “completely abolished”.
